Test results as given in ChEMBL document CHEMBL5252539, “In vitro biological evaluation of new antimycobacterial salicylanilide-tuftsin conjugates” (Eur J Med Chem, 2017).
Values after ≈ are worked out from the molar mass of the structure shown. Active and inactive are the calls of the source. No cut-off for these calls is given here. *1 amine or outer side, *2 acyl side, *3 side chain or, on linkers, in order; H or OH if unused. Where a SMILES comes first, the peptide text is derived from it. [ ]: non-standard residue; d: D form. The star is where a group is joined. X2 = C/C(=N\OCC(=O)*)c1ccc(NC(=O)c2cc(Br)ccc2O)cc1; X1 = C/C(=N\OCC(=O)[*:2])c1ccc(N[*:1])cc1; Benzoyl(5-Br-2-OH) = O=C(c1cc(Br)ccc1O)*; Palmitoyl = CCCCCCCCCCCCCCCC(=O)*; X3 = O=C(c1cc(Cl)ccc1O)*

How the values were obtained:
[1] = system: Mycobacterium tuberculosis; assay: Antimycobacterial activity against Mycobacterium tuberculosis H37Rv ATCC 27294 assessed as reduction in bacterial growth after 28 days by serial dilution method; type: functional; conditions: H37Rv ATCC 27294, 672 h, time 28 day
Summary of the method: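 Broth MIC in Sula semisynthetic medium, pH 6.5; 4-week incubation, with 21-day values […] where indicated. Drug-free inoculated bacteria served as growth control. MIC also expressed as drug content (µg/mL) = MIC (µM) × average SAL molar mass × number of SAL per conjugate / 1000.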

[2] = system: Mycobacteroides abscessus; assay: Antimycobacterial activity against Mycobacterium abscessus ATCC 19977 assessed as reduction in bacterial growth after 7 days by serial dilution method; type: functional; conditions: ATCC 19977, 168 h, time 7 day
Summary of the method: (§1)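 MIC determined in Sula semisynthetic medium, pH 6.5, 1 week incubation. Growth inhibition confirmed by plating on Löwenstein-Jensen solid medium and counting CFU. Bacteria inoculated without drug served as growth control.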

[3] = system: Mycobacterium tuberculosis; assay: Antimycobacterial activity against Mycobacterium tuberculosis H37Rv ATCC 27294 assessed as reduction in colony forming unit after 28 days by serial dilution method; type: functional, organism-based; conditions: time 28.0 day
Summary of the method: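 After the 4-week MIC incubation in Sula semisynthetic medium (pH 6.5), growth inhibition confirmed by plating on Löwenstein-Jensen solid medium and counting colony forming units.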

[4] = system: Mycobacteroides abscessus; assay: Antimycobacterial activity against Mycobacterium abscessus ATCC 19977 assessed as reduction in colony forming unit after 7 days by serial dilution method; type: functional, organism-based; conditions: time 7.0 day; summary of the method: as §1
MONO-MAC-6 = assay: Cytostatic activity against human MONO-MAC-6 cells assessed as reduction in cell viability incubated for 24 hrs by MTT assay; type: functional, cell-based; conditions: MONO-MAC-6, 24 h
Summary of the method: (§2)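 MTT viability assay after 24 h exposure of MonoMac6 human monocytic cells or HepG2 human hepatocellular carcinoma cells. Top concentration 200 μM. IC50 taken from dose-response curves as the concentration reducing viability to 50% of maximal.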

HepG2 = assay: Cytostatic activity against human HepG2 cells assessed as reduction in cell viability incubated for 24 hrs by MTT assay; type: functional, cell-based; conditions: HepG2, 24 h; summary of the method: as §2
[5] = Selectivity index, ratio of IC50 for cytostatic activity against human MONO-MAC-6 cells to MIC for antimycobacterial activity against Mycobacterium tuberculosis H37Rv ATCC 27294; type: toxicity, cell-based; conditions: read-out: Selectivity Index
Summary of the method: (§3)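 MTT assay on MonoMac6 or HepG2 cells after 24 h exposure, top concentration 200 µM. SI = IC50 (µM)/MIC (µM) against H37Rv from the 4-week Sula medium assay.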

[6] = Selectivity index, ratio of IC50 for cytostatic activity against human HepG2 cells to MIC for antimycobacterial activity against Mycobacterium tuberculosis H37Rv ATCC 27294; type: toxicity, cell-based; conditions: read-out: Selectivity Index; summary of the method: as §3
[7] = system: Mycobacterium tuberculosis; assay: […] antimycobacterial activity against Mycobacterium tuberculosis H37Rv ATCC 27294 infected in human MONO-MAC-6 cells assessed as reduction in colony forming unit at 125 uM for 6 days by colony counting based analysis; type: functional, organism-based; conditions: time 6.0 day
Summary of the method: (§4)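 MonoMac6 monolayers infected with H37Rv, then treated with compound at 125 or 250 µM for 3 days. Treatment repeated with fresh compound solution for another 3 days. Intracellular bacteria quantified as CFU against untreated infected cells.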

[8] = system: Mycobacterium tuberculosis; assay: […] antimycobacterial activity against Mycobacterium tuberculosis H37Rv ATCC 27294 infected in human MONO-MAC-6 cells assessed as reduction in colony forming unit at 250 uM for 6 days by colony counting based analysis; type: functional, organism-based; conditions: time 6.0 day; summary of the method: as §4

Structure (SMILES)	MIC [1] [µM]	MIC [2] [µM]	Activity [3]	Activity [4]	IC50 (MONO-MAC-6) [µM]	IC50 (HepG2) [µM]	selectivity ratio [5]	selectivity ratio [6]	Activity [7]	Activity [8]
CCCCCCCCCCCCCCCC(=O)NCCCC[C@H](NC(=O)[C@@H]1CCCN1C(=O)[C@H](CCCCN)NC(=O)[C@@H](NC(=O)CO/N=C(\C)c1ccc(NC(=O)c2cc(Cl)ccc2O)cc1)[C@@H](C)O)C(=O)NCC(=O)N[C@H](C(=O)N[C@@H](CCCCN)C(=O)N1CCC[C@H]1C(=O)N[C@@H](CCCCN)C(=O)NCC(=O)N[C@H](C(=O)N[C@@H](CCCCN)C(=O)N1CCC[C@H]1C(=O)N[C@@H](CCCCN)C(=O)NCC(=O)N[C@H](C(=O)N[C@@H](CCCCN)C(=O)N1CCC[C@H]1C(=O)N[C@@H](CCCCN)C(=O)NCC(N)=O)[C@@H](C)O)[C@@H](C)O)[C@@H](C)O (X3-[X1]TKPK(Palmitoyl)GTKPKGTKPKGTKPKG-NH2)	94.5 (≈ 250 µg/mL)	75.6 (≈ 200 µg/mL)	Active	Active	16.8	42.9	0.2	0.5	Active	Active
C/C(=N\OCC(=O)NCC(=O)N[C@@H](Cc1ccccc1)C(=O)N[C@@H](CC(C)C)C(=O)NCC(=O)N[C@H](C(=O)N[C@@H](CCCCN)C(=O)N1CCC[C@@H]1C(=O)N1CCC[C@H]1C(=O)N[C@H](CCCNC(=N)N)C(=O)O)[C@@H](C)O)c1ccc(NC(=O)c2cc(Br)ccc2O)cc1			Active	Active					inactive	Active
C/C(=N\OCC(=O)NCCCC[C@H](NC(=O)[C@@H]1CCCN1C(=O)[C@H](CCCCN)NC(=O)[C@@H](NC(=O)CNC(=O)[C@H](CCCCNC(=O)CO/N=C(\C)c1ccc(NC(=O)c2cc(Br)ccc2O)cc1)NC(=O)[C@@H]1CCCN1C(=O)[C@H](CCCCN)NC(=O)[C@@H](NC(=O)[C@H](CCCNC(=N)N)NC(=O)[C@@H]1CCCN1C(=O)[C@H](CCCCN)NC(=O)[C@@H](N)[C@@H](C)O)[C@@H](C)O)[C@@H](C)O)C(=O)NCC(=O)O)c1ccc(NC(=O)c2cc(Br)ccc2O)cc1 (H-TKPRTKPK(X2)GTKPK(X2)G-OH)	34.8 (≈ 80.1 µg/mL)	86.9 (≈ 200 µg/mL)	Active	Active	101	95.2	2.9	2.7	Active	Active
C/C(=N\OCC(=O)NCC(=O)N[C@@H](Cc1ccccc1)C(=O)N[C@@H](CC(C)C)C(=O)NCC(=O)N[C@H](C(=O)N[C@@H](CCCCN)C(=O)N1CCC[C@H]1C(=O)N[C@@H](CCCCN)C(=O)NCC(=O)O)[C@@H](C)O)c1ccc(NC(=O)c2cc(Br)ccc2O)cc1 ({Benzoyl(5-Br-2-OH)}-[X1]GFLGTKPKG-OH)	46.4 (≈ 60 µg/mL)	155 (≈ 200 µg/mL)	Active	Active	> 200	58	> 4.3	1.3	inactive	Active
C/C(=N\OCC(=O)NCC(=O)N[C@@H](Cc1ccccc1)C(=O)N[C@@H](CC(C)C)C(=O)NCC(=O)N[C@H](C(=O)N[C@@H](CCCCN)C(=O)N1CCC[C@@H]1C(=O)N[C@H](CCCNC(=N)N)C(=O)O)[C@@H](C)O)c1ccc(NC(=O)c2cc(Br)ccc2O)cc1			Active	Active					Active	Active
C/C(=N\OCC(=O)N[C@H](C(=O)N[C@@H](CCCCN)C(=O)N1CCC[C@H]1C(=O)N1CCC[C@@H]1C(=O)N[C@H](CCCNC(=N)N)C(=O)O)[C@@H](C)O)c1ccc(NC(=O)c2cc(Br)ccc2O)cc1			Active	Active					Active	Active
